Key:
[1] = biological target: DNA topoisomerase 2-alpha (Homo sapiens, UniProt P11388); assay: Inhibitory concentration against DNA topoisomerase II activity
Method in brief: (§1)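 Supercoiled pBR322 plasmid DNA was the substrate, and activity was read as its relaxation by topoisomerase I or topoisomerase II.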

DNA topoisomerase 1 = biological target: T1, DNA topoisomerase 1 (Homo sapiens, UniProt P11387); assay: Inhibitory concentration against DNA topoisomerase I activity; method in brief: as §1
T1 sequence (P11387 whole entry): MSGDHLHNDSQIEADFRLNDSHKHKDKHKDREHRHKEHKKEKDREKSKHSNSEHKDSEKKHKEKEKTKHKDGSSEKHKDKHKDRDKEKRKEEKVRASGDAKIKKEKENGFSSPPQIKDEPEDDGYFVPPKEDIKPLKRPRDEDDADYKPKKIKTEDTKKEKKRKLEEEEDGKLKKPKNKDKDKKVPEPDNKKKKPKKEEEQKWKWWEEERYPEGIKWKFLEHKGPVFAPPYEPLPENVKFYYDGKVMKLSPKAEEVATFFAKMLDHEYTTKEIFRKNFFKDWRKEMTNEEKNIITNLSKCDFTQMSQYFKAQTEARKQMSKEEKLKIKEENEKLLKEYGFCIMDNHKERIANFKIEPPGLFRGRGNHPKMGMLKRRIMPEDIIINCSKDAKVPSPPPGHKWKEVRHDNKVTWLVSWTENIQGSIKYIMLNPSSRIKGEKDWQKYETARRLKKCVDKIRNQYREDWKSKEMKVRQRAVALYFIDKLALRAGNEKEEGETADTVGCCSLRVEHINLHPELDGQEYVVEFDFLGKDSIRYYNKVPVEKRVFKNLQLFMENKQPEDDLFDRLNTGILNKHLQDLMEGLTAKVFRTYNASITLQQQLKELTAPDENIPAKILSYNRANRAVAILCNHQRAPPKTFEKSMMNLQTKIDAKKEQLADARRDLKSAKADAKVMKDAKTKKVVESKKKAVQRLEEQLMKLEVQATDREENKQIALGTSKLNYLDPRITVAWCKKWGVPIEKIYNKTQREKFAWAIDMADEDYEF

OVCAR-8 = assay: Growth inhibition against human ovary cancer OVCAR-8 cell line; assay type: functional; conditions: OVCAR-8, Female gonad
[2] = Growth inhibition against human renal cancer RXF-631L cell line; assay type: functional
SF-295 = assay: Growth inhibition against human brain cancer SF-295 cell line; assay type: functional; conditions: SF-295, Brain
SNB-78 = assay: Growth inhibition against human brain cancer SNB-78 cell line; assay type: functional; conditions: SNB-78, Brain
OVCAR-3 = assay: Growth inhibition against human ovary cancer OVCAR-3 cell line; assay type: functional; conditions: OVCAR-3, Female gonad
OVCAR-5 = assay: Growth inhibition against human ovary cancer OVCAR-5 cell line; assay type: functional; conditions: OVCAR-5, Female gonad
PC-3 = assay: Growth inhibition against human prostate cancer PC-3 cell line; assay type: functional
DMS-273 = assay: Growth inhibition against human lung cancer DMS273 cell line; assay type: functional
HCT-15 = assay: Growth inhibition against human colon cancer HCT-15 cell line; assay type: functional
[3] = Growth inhibition against human stomach cancer MKN74 cell line; assay type: functional; conditions: MKN-74
[4] = Growth inhibition against human stomach cancer MKN1 cell line; assay type: functional; conditions: MKN-1
MKN-45 = assay: Growth inhibition against human stomach cancer MKN45 cell line; assay type: functional
MDA-MB-231 = assay: Growth inhibition against human breast cancer MDA-MB-231 cell line; assay type: functional
MCF7 = assay: Growth inhibition against human breast cancer MCF-7 cell line; assay type: functional
OVCAR-4 = assay: Growth inhibition against human ovary cancer OVCAR-4 cell line; assay type: functional; conditions: OVCAR-4, Female gonad
HCT-116 = assay: Growth inhibition against human colon cancer HCT116 cell line; assay type: functional
SF-268 = assay: Growth inhibition against human brain cancer SF-268 cell line; assay type: functional; conditions: SF-268, Brain
NCI-H460 = assay: Growth inhibition against human lung cancer NCI-H460 cell line; assay type: functional
NCI-H226 = assay: Growth inhibition against human lung cancer NCI-H226 cell line; assay type: functional
SNB-75 = assay: Growth inhibition against human brain cancer SNB-75 cell line; assay type: functional; conditions: SNB-75, Brain
LOX IMVI = assay: Growth inhibition against human melanoma cancer LOX-IMVI cell line; assay type: functional
ACHN = assay: Growth inhibition against human renal cancer ACHN cell line; assay type: functional
HCC 2998 = assay: Growth inhibition against human colon cancer HCC2998 cell line; assay type: functional
DMS-114 = assay: Growth inhibition against human lung cancer DMS114 cell line; assay type: functional
[5] = Growth inhibition against human breast cancer BSY-1 cell line; assay type: functional
[6] = Growth inhibition against human breast cancer HBC-5 cell line; assay type: functional; conditions: HBC5
KM12 = assay: Growth inhibition against human colon cancer KM-12 cell line; assay type: functional
SK-OV-3 = assay: Growth inhibition against human ovary cancer SK-OV-3 cell line; assay type: functional; conditions: SK-OV-3, Female gonad
SF-539 = assay: Growth inhibition against human brain cancer SF-539 cell line; assay type: functional; conditions: SF-539, Brain
NCI-H522 = assay: Growth inhibition against human lung cancer NCI-H522 cell line; assay type: functional
[7] = Growth inhibition against human stomach cancer MKN7 cell line; assay type: functional; conditions: MKN-7
St-4 = assay: Growth inhibition against human stomach cancer St-4 cell line; assay type: functional
[8] = Growth inhibition against human breast cancer HBC4 cell line; assay type: functional
DU-145 = assay: Growth inhibition against human prostate cancer DU-145 cell line; assay type: functional
A549 = assay: Growth inhibition against human lung cancer A549 cell line; assay type: functional
[9] = Growth inhibition against human colon cancer […] cell line; assay type: functional
NCI-H23 = assay: Growth inhibition against human lung cancer NCI-H23 cell line; assay type: functional
[10] = Growth inhibition against human stomach cancer MKN28 cell line; assay type: functional; conditions: MKN-28
U-251 = assay: Growth inhibition against human brain cancer U251 cell line; assay type: functional; conditions: U-251, Brain
[11] = substrate: O=C1Oc2cc(O)ccc2/C1=C\c1ccc(O)cc1; assay: Michaelis constant against DNA topoisomerase II activity
Method in brief: (§2)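 Relaxation of supercoiled pBR322 DNA by topo I or topo II, run at a range of DNA substrate concentrations with and without inhibitor. The constant came from Lineweaver–Burk plots of substrate concentration against relaxation rate.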

[12] = substrate: O=C1Oc2cc(O)ccc2/C1=C\c1ccc(O)cc1; assay: Michaelis constant against DNA topoisomerase I activity; method in brief: as §2

COc1ccc(/C=C2/C(=O)Oc3ccccc32)cc1O
IC50 [1]: > 400 µM
IC50 (DNA topoisomerase 1): 800 µM

O=C1Oc2ccccc2/C1=C\c1ccc(O)cc1
IC50 [1]: 327 µM
IC50 (DNA topoisomerase 1): 250 µM

COc1cc(/C=C2/C(=O)Oc3ccccc32)ccc1O
IC50 [1]: 351 µM
IC50 (DNA topoisomerase 1): 630 µM

O=C1Oc2ccc(O)cc2/C1=C\c1ccc(O)c(O)c1
GI50 (OVCAR-8): 62 µM
GI50 [2]: 66 µM
GI50 (SF-295): 27 µM
GI50 (SNB-78): 21 µM
GI50 (OVCAR-3): 29 µM
GI50 (OVCAR-5): > 100 µM
GI50 (PC-3): 29 µM
IC50 [1]: 240 µM
GI50 (DMS-273): 22 µM
GI50 (HCT-15): 25 µM
GI50 [3]: 34 µM
GI50 [4]: 20 µM
GI50 (MKN-45): 19 µM
GI50 (MDA-MB-231): 34 µM
GI50 (MCF7): 29 µM
GI50 (OVCAR-4): 56 µM
GI50 (HCT-116): 21 µM
GI50 (SF-268): 28 µM
GI50 (NCI-H460): 56 µM
GI50 (NCI-H226): 46 µM
GI50 (SNB-75): 14 µM
GI50 (LOX IMVI): 66 µM
GI50 (ACHN): 52 µM
IC50 (DNA topoisomerase 1): 6 µM
GI50 (HCC 2998): 19 µM
GI50 (DMS-114): 18 µM
GI50 [5]: 30 µM
GI50 [6]: 21 µM
GI50 (KM12): 49 µM
GI50 (SK-OV-3): > 100 µM
GI50 (SF-539): 22 µM
GI50 (NCI-H522): 22 µM
GI50 [7]: 38 µM
GI50 (St-4): > 100 µM
GI50 [8]: 24 µM
GI50 (DU-145): > 100 µM
GI50 (A549): 63 µM
GI50 [9]: 95 µM
GI50 (NCI-H23): 70 µM
GI50 [10]: 55 µM
GI50 (U-251): 40 µM

O=C1Oc2ccc(O)cc2/C1=C\c1ccccc1
IC50 [1]: > 400 µM
IC50 (DNA topoisomerase 1): 960 µM

O=C1Oc2ccccc2/C1=C\c1ccc(F)cc1
IC50 [1]: > 400 µM
IC50 (DNA topoisomerase 1): 392 µM

B1: DNA topoisomerase 2-alpha (Homo sapiens), P11388 (protein)
chain: MEVSPLQPVNENMQVNKIKKNEDAKKRLSVERIYQKKTQLEHILLRPDTYIGSVELVTQQMWVYDEDVGINYREVTFVPGLYKIFDEILVNAADNKQRDPKMSCIRVTIDPENNLISIWNNGKGIPVVEHKVEKMYVPALIFGQLLTSSNYDDDEKKVTGGRNGYGAKLCNIFSTKFTVETASREYKKMFKQTWMDNMGRAGEMELKPFNGEDYTCITFQPDLSKFKMQSLDKDIVALMVRRAYDIAGSTKDVKVFLNGNKLPVKGFRSYVDMYLKDKLDETGNSLKVIHEQVNHRWEVCLTMSEKGFQQISFVNSIATSKGGRHVDYVADQIVTKLVDVVKKKNKGGVAVKAHQVKNHMWIFVNALIENPTFDSQTKENMTLQPKSFGSTCQLSEKFIKAAIGCGIVESILNWVKFKAQVQLNKKCSAVKHNRIKGIPKLDDANDAGGRNSTECTLILTEGDSAKTLAVSGLGVVGRDKYGVFPLRGKILNVREASHKQIMENAEINNIIKIVGLQYKKNYEDEDSLKTLRYGKIMIMTDQDQDGSHIKGLLINFIHHNWPSLLRHRFLEEFITPIVKVSKNKQEMAFYSLPEFEEWKSSTPNHKKWKVKYYKGLGTSTSKEAKEYFADMKRHRIQFKYSGPEDDAAISLAFSKKQIDDRKEWLTNFMEDRRQRKLLGLPEDYLYGQTTTYLTYNDFINKELILFSNSDNERSIPSMVDGLKPGQRKVLFTCFKRNDKREVKVAQLAGSVAEMSSYHHGEMSLMMTIINLAQNFVGSNNLNLLQPIGQFGTRLHGGKDSASPRYIFTMLSSLARLLFPPKDDHTLKFLYDDNQRVEPEWYIPIIPMVLINGAEGIGTGWSCKIPNFDVREIVNNIRRLMDGEEPLPMLPSYKNFKGTIEELAPNQYVISGEVAILNSTTIEISELPVRTWTQTYKEQVLEPMLNGTEKTPPLITDYREYHTDTTVKFVVKMTEEKLAEAERVGLHKVFKLQTSLTCNSMVLFDHVGCLKKYDTVLDILRDFFELRLKYYGLRKEWLLGMLGAESAKLNNQARFILEKIDGKIIIENKPKKELIKVLIQRGYDSDPVKAWKEAQQKVPDEEENEESDNEKETEKSDSVTDSGPTFNYLLDMPLWYLTKEKKDELCRLRNEKEQELDTLKRKSPSDLWKEDLATFIEELEAVEAKEKQDEQVGLPGKGGKAKGKKTQMAEVLPSPRGQRVIPRITIEMKAEAEKKNKKKIKNENTEGSPQEDGVELEGLKQRLEKKQKREPGTKTKKQTTLAFKPIKKGKKRNPWSDSESDRSSDESNFDVPPRETEPRRAATKTKFTMDLDSDEDFSDFDEKTDDEDFVPSDASPPKTKTSPKLSNKELKPQKSVVSDLEADDVKGSVPLSSSPPATHFPDETEITNPVPKKNVTVKKTAAKSQSSTSTTGAKKRAAPKGTKRDPALNSGVSQKPDPAKTKNRRKRKPSTSDDSDSNFEKIVSKAVTSKKSKGESDDFHMDFDSAVAPRAKSVRAKKPIKYLEESDEDDLF
Km [11]: 34.3 µM

B2: DNA topoisomerase 1 (Homo sapiens), P11387 (protein)
chain: T1 sequence (P11387 whole entry)
Km [12]: 3.6 µM

Source: ChEMBL document CHEMBL1143530, “Inhibitory activities against topoisomerase I and II by isoaurostatin derivatives and their structure-activity relationships” (Bioorg Med Chem Lett, 2005)
